Compound activity as filed in PubChem BioAssay.
An excerpt weighted towards active compounds, which were near 2.6% of everything screened.
Rin1-Abl PPI inh: inhibitors of Rin1-Abl protein binding, primary screen, biochemical, TR-FRET. Tyrosine-protein kinase ABL1 (Homo sapiens) + Ras and Rab interactor 1 (Homo sapiens), …. inhibition, % at 7.35 µM. hit rate 0.4% among 360,000; in the data active means inhibition above about 5%, passing the limit was not always enough
Myeloid diff 2: induction of myeloid progenitor differentiation, primary screen, cell-based, flow cytometry, MLPCN library; calls only at 10 µM; hit rate 1% among 360,000; AID 624256, 2012; ER-HoxA9 myeloid progenitors, lysozyme-GFP differentiation;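 active means normalized GFP-positive differentiation at or above the plate's own cutoff, the solvent-only control mean plus 3 SD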;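 further: cells exposed to compound for four days before flow analysis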
GRK2 inh: compounds blocking aptamer binding on GRK2 – biochemical, human GRK2, bead flow cytometry, HTS, primary screen; Beta-adrenergic receptor kinase 1 (Homo sapiens), P25098; inhibition of aptamer binding, % at 10 µM; AID 488847, 2010; hit rate 0.59% among 330,000; FAM-aptamer displacement from GRK2;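 active means inhibition of aptamer binding above 40%, roughly 3 SD of noise, on plates passing a quality check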;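 further: median bead fluorescence of bound FAM aptamer so fluorescent compounds give negative values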
Target sequence (P25098 whole entry, looked up): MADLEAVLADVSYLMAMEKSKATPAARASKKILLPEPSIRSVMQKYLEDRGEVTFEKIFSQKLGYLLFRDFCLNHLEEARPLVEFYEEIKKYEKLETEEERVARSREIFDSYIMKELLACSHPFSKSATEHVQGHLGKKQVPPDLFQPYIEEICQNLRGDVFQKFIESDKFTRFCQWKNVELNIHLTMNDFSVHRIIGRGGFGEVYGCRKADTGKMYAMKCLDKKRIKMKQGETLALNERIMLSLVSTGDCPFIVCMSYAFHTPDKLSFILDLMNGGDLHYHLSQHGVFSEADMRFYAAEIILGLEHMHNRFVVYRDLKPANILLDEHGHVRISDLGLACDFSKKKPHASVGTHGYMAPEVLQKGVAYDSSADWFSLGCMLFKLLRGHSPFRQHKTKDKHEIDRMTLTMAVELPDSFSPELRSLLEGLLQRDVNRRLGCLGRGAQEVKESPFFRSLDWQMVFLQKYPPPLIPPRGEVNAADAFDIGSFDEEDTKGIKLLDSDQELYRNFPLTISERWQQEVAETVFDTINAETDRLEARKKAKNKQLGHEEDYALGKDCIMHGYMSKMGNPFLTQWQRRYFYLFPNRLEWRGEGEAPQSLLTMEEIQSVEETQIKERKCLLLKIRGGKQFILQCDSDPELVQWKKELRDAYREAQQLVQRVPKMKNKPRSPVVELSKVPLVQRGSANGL
T cell HTS: modulators of CD8 T cell-vesicle binding, primary screen, mouse 2C CD8+ T cells, flow cytometry; 2C CD8+ T cell-vesicle binding; hits give low values; response (vesicle binding), % at 7 µM; hit rate 0.068% among 330,000;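 active means response, share of CD8 T cells binding vesicles, and their 90th percentile fluorescence all below set limits, cut at about 80% in these data, passing the limit was not always enough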;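 further: values below 100% mean blocked vesicle binding to the CD8+ T cells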
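Material: murine 2C transgenic CD8+ T lymphocytes / Also added: QL9-peptide-loaded Drosophila micro-vesicles bearing Ld, ICAM-1 and B7-1 / Schedule: binding step 1.5 h, 37 °C, antibody labelling 20 min, ice / Signal: flow cytometry, PE anti-B7-1 (FL2) versus Alexa647 anti-CD8 (FL8), PFA-fixed / Evaluation: percent CD8+ FL2 mean versus row control / Benchmarks: naked versus QL9-loaded vesicles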
SKN-1 block: suppressors of acrylamide-induced Pgst-4::GFP reporter in worms, primary screen, SKN-1 inhibitor project, whole organism, uHTS, GFP/RFP fluorescence ratio, strain VP596 | C. elegans VP596 Pgst-4::GFP/RFP ratio, 24 h | inhibition, % at 21.8 µM | hit rate 0.49% among 360,000 | AID 624304, 2012;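 active means interference check ratio from 0.5 to 1.5 plus GFP to RFP signal ratio inhibition reaching or exceeding a fixed threshold, cut at about 30% in these data, passing the limit was not always enough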
Rce1 inhib: yeast Rce1p protease inhibitors, primary screen, biochemical, fluorescence, cell-free homogeneous; CAAX prenyl protease 2 (Saccharomyces cerevisiae (strain ATCC 204508 / S288c)), Q03530; yeast membranes, quenched prenylated peptide cleavage fluorescence; hit rate 0.27% among 290,000; AID 2563, 2010; calls only;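 active means fall in fluorescence gain of 50% or more versus controls, with final raw signal at or below 3038400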;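 further: plate controls were neutral control wells for no effect and wells lacking membranes for full effect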
GRK2 CP1: GRK2 aptamer-displacing inhibitors, retest, confirmation, biochemical, cherry pick 1, bead flow cytometry | bead-bound GRK2, FAM-aptamer displacement | aptamer displacement, % at 10 µM | shares compounds with GRK2 inh | AID 504451, 2011 | hit rate 4% among 2,000;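 active means aptamer displacement above 40%, near three times the noise of non-fluorescent compounds, on plates passing quality checks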;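 further: negative values mostly reflect intrinsic compound fluorescence rather than true enhancement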
Aptamer quench SP: quenches fluorescent RNA aptamer, GRK2 hit artifact; shares compounds with GRK2 inh; Carboxyfluorescein RNA aptamer on beads, flow cytometry quenching; hits give low values; fluorescence response (% of DMSO), % at 10 µM; 2,000 tested, under 10 active; AID 504580;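 active means compounds that quench the bead-bound fluorescent RNA probe, cutting fluorescence to under half of the solvent control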;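 further: counterscreen run without GRK2 so only probe quenching by compound is measured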
GRK2 confirm 2: GRK2 aptamer-displacing inhibitors, hit retest, confirmation, biochemical, cherry pick 2, bead flow cytometry. shares compounds with GRK2 inh. bead-bound GRK2, FAM-aptamer displacement. inhibition of aptamer binding, % at 10 µM. 360 tested, under 10 active. AID 504782, 2011;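 active means inhibition of aptamer binding above 40%, about triple the noise seen with nonglowing compounds, on plates passing quality control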;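 further: negative values mostly come from compounds that fluoresce themselves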
FAM quench CP2: quenches fluorescent RNA aptamer, GRK2 hit artifact. shares compounds with GRK2 inh. carboxyfluorescein RNA aptamer beads, flow cytometry quenching; hits give low values. fluorescence response vs DMSO, % at 10 µM. 360 tested, under 10 active. AID 588494;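 active means response vs DMSO under 50%, meaning signal dropped by over half, treated as fluorescence quencher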;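 further: labelled aptamer on streptavidin beads without GRK2 as a quench counter-screen; 100% = bead fluorescence of DMSO wells and lower means quenching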
Starred values were filed as active, the others as inactive; i = inactive; . = no result shown.

SMILES	Rin1-Abl PPI inh	Myeloid diff 2	GRK2 inh	T cell HTS	SKN-1 block	Rce1 inhib	GRK2 CP1	Aptamer quench SP	others
O=C(NCc1ccc(Cl)cc1)c1cc(S(=O)(=O)N2CCCCC2)c[nH]1	2	i	43*	0	-1	i	2	96
CCN(CC)C(=O)Cn1cc(C(=O)C(=O)N2CCc3ccccc32)c2ccccc21	1	i	40	526	2	i	-1	100
CN(Cc1ccccc1)Cc1nc2c(c(=O)n(C)c(=O)n2C)n1CCc1ccccc1	0	i	40	372	10	i	-1	98
COc1ccc(-c2cc3cc4c(cc3cn2)OCO4)cc1	-5	i	41*	340	-3	.	.	.	GRK2 confirm 2=10;FAM quench CP2=112
CC(=O)Nc1ccc(OCC(=O)NCc2ccccc2)cc1	4	i	100*	203	4	i	0	91
Cc1cc(Cl)c2oc(C(=O)NC3CCC(O)CC3)c(C)c2c1 (centres undefined)	0	i	65*	191	0	i	0	97
S=C(Nc1ccccc1)N1CCOCCOCCN(C(=S)Nc2ccccc2)CCOCCOCC1	1	i	0	299	-1	i	.	.
CC1(C)O[C@H]2CC(=O)OC[C@]23[C@H]2CC[C@@]4(C)[C@H](c5ccoc5)OC(=O)[C@H]5O[C@]54[C@]2(C)[C@@H](O)C[C@@H]13	2	i	0	378	22	.	.	.
COc1cnn(-c2ccc(C)cc2)c(=O)c1Br	-7	i	30	138	-7	i	0	94
NC(CCCCCP(=O)(c1ccccc1)c1ccccc1)C(=O)O (centres undefined)	.	.	87*	316	.	i	-5	96
CC(NC(=O)c1ccccc1NC(=O)CN1CCc2ccccc2C1)c1ccccc1 (centres undefined)	-2	i	0	328	-12	i	.	.
Cc1nonc1OC(C)CNc1ccc([N+](=O)[O-])cc1 (centres undefined)	-2	i	0	210	36*	i	.	.
Cc1ccc(S(=O)(=O)N(C)c2ccc3c(c2)C(=O)c2ccccc2-3)cc1	-1	i	.	.	-8	.	.	.
Cc1ccnc(NS(=O)(=O)c2cccc([N+](=O)[O-])c2)c1	3	i	0	106	6	i	.	.
CCOC(=O)c1ccc(NC(=O)COC)cc1	1	i	1	143	0	i	.	.
CCc1cccc(C)c1NC(=O)CC1Oc2ccc(C)cc2NC1=O (centres undefined)	-1	i	49*	279	5	i	.	.	GRK2 confirm 2=0;FAM quench CP2=101
O=C(NCC(=O)N1CCN(S(=O)(=O)c2cccc(F)c2)CC1)c1ccc(Br)o1	2	i	2	333	4	i	.	.
CCCc1c(C(=O)N/N=C(\C)CCc2ccccc2)nnn1-c1nonc1N	-3	i	70*	148	26	i	-3	97
